Measurements: ChEMBL document CHEMBL3763060, “Synthesis and evaluation of analogs of the phenylpyridazinone NPD-001 as potent trypanosomal TbrPDEB1 phosphodiesterase inhibitors and in vitro trypanocidals” (Bioorg Med Chem, 2016)
In brackets after ≈: the same amount, converted by molar mass.

Columns and labels:
[1] = target: T1, Class 1 phosphodiesterase PDEB1 (Trypanosoma brucei, UniProt Q8WQX9); experiment: Inhibition of recombinant Trypanosoma brucei PDEB1 using [3H]-cAMP as substrate after 15 mins by scintillation proximity assay
T1 sequence (Q8WQX9 whole entry): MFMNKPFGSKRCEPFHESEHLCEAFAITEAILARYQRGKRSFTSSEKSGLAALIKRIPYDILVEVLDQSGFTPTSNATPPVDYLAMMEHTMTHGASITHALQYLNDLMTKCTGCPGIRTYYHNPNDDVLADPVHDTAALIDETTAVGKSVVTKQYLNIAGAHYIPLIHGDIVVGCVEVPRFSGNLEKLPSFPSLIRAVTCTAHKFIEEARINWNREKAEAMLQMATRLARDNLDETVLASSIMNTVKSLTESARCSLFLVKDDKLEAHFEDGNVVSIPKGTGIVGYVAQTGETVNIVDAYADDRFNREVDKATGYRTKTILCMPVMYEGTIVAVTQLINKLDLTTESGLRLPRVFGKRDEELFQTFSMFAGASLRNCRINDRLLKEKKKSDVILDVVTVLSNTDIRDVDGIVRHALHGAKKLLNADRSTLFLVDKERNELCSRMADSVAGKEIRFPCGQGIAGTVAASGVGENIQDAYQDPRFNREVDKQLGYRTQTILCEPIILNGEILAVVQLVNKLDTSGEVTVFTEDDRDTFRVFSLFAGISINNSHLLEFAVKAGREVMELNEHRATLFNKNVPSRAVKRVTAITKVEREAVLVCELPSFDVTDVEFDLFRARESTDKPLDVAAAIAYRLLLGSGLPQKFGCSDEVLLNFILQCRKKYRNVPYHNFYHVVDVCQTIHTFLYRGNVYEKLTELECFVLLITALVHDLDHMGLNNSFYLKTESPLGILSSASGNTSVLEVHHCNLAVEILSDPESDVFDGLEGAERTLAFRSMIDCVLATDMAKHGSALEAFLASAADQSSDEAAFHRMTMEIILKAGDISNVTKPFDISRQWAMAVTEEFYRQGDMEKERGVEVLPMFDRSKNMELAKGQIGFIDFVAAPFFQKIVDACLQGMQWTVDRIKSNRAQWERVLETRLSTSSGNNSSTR
In short: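 Inhibition of TbrPDEB1-mediated [³H]-cAMP hydrolysis was read by scintillation proximity assay. Each analog was run in at least two independent experiments.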

[2] = tested on: Trypanosoma brucei brucei; experiment: Antitrypanosomal activity against suramin-sensitive Trypanosoma brucei brucei Squib427 assessed as inhibition of parasite growth; type: functional, organism-based
In short: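 Bloodstream-form trypomastigotes of Squib-427 were grown at 37 °C and 5% CO₂ in Hirumi-9 medium with 10% FCS. Compounds came from 20 mM DMSO stocks, pre-diluted 2- or 4-fold serially in DMSO, then diluted in demineralized water; final DMSO was <1%. Results were reported as −logEC₅₀ with n = 2.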

[3] = Cytotoxicity against human MRC5 cells assessed as growth inhibition; type: cell-based
In short: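 MRC-5 fibroblasts were grown at 37 °C and 5% CO₂ in Hirumi-9 medium with 10% FCS. Compounds came from 20 mM DMSO stocks, serially pre-diluted 2- or 4-fold in DMSO, then in demineralized water; final DMSO was <1%. Results were reported as −logCC₅₀ with n = 2.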

[4] = Selectivity index, ratio of CC50 for human MRC5 cells to EC50 for suramin-sensitive Trypanosoma brucei brucei Squib427; type: toxicity, cell-based; conditions: read-out: Ratio CC50/EC50
In short: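 The index was calculated as CC₅₀ in MRC-5 fibroblasts divided by EC₅₀ against T. b. brucei. Both came from parallel assays in Hirumi-9 medium with 10% FCS at 37 °C and 5% CO₂, each n = 2.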

[5] = target: T2, 3',5'-cyclic-AMP phosphodiesterase 4B (Homo sapiens, UniProt Q07343); experiment: Inhibition of full length human recombinant PDE4B1 using [3H]-cAMP as substrate by scintillation proximity assay
[6] = Selectivity ratio of IC50 for Trypanosoma brucei recombinant PDEB1 to IC50 for full length human recombinant PDE4B1
[7] = Solubility of compound in 0.05 M phosphate buffer at pH 7.4; type: physicochemical
[8] = target: Dual 3',5'-cyclic-AMP and -GMP phosphodiesterase 11A (Homo sapiens, UniProt Q9HCR9); experiment: Inhibition of full length human recombinant PDE11A4 using [3H]-cAMP as substrate by scintillation proximity assay
[9] = target: cAMP and cAMP-inhibited cGMP 3',5'-cyclic phosphodiesterase 10A (Homo sapiens, UniProt Q9Y233); experiment: Inhibition of full length human recombinant PDE10A using [3H]-cAMP as substrate by scintillation proximity assay
[10] = target: High affinity cGMP-specific 3',5'-cyclic phosphodiesterase 9A (Homo sapiens, UniProt O76083); experiment: Inhibition of full length human recombinant PDE9A3 using [3H]-cAMP as substrate by scintillation proximity assay
[11] = Inhibition of Trypanosoma brucei PDEB2 using [3H]-cAMP as substrate after 15 mins by scintillation proximity assay
[12] = target: T2, 3',5'-cyclic-AMP phosphodiesterase 4B; experiment: Inhibition of full length human recombinant PDE4B2 using [3H]-cAMP as substrate by scintillation proximity assay
[13] = target: 3',5'-cyclic-AMP phosphodiesterase 4D (Homo sapiens, UniProt Q08499); experiment: Inhibition of full length human recombinant PDE4D3 using [3H]-cAMP as substrate by scintillation proximity assay
[14] = target: cGMP-specific 3',5'-cyclic phosphodiesterase (Homo sapiens, UniProt O76074); experiment: Inhibition of full length human recombinant PDE5A1 using [3H]-cGMP as substrate by scintillation proximity assay
In short: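 Radiolabelled cGMP substrate at 0.5 (final assay level). Scintillation proximity read-out of the full-length recombinant enzyme's hydrolytic activity, run in the presence of test compounds.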

[15] = target: High affinity 3',5'-cyclic-AMP phosphodiesterase 7A (Homo sapiens, UniProt Q13946); experiment: Inhibition of full length human recombinant PDE7A1 using [3H]-cAMP as substrate by scintillation proximity assay
[16] = target: Dual specificity calcium/calmodulin-dependent 3',5'-cyclic nucleotide phosphodiesterase 1B (Homo sapiens, UniProt Q01064); experiment: Inhibition of full length human recombinant PDE1B1 using [3H]-cAMP as substrate by scintillation proximity assay
[17] = target: cGMP-dependent 3',5'-cyclic phosphodiesterase (Homo sapiens, UniProt O00408); experiment: Inhibition of full length human recombinant PDE2A3 using [3H]-cAMP as substrate by scintillation proximity assay
[18] = target: High affinity cAMP-specific and IBMX-insensitive 3',5'-cyclic phosphodiesterase 8B (Homo sapiens, UniProt O95263); experiment: Inhibition of full length human recombinant PDE8B using [3H]-cAMP as substrate by scintillation proximity assay
[19] = Inhibition of full length human recombinant PDE3A1 using [3H]-cAMP as substrate by scintillation proximity assay
Trypanosoma brucei = experiment: Antitrypanosomal activity against Trypanosoma brucei assessed as inhibition of parasite growth after 48 hrs by resazurin assay; type: functional, organism-based

T2 sequence (Q07343 whole entry): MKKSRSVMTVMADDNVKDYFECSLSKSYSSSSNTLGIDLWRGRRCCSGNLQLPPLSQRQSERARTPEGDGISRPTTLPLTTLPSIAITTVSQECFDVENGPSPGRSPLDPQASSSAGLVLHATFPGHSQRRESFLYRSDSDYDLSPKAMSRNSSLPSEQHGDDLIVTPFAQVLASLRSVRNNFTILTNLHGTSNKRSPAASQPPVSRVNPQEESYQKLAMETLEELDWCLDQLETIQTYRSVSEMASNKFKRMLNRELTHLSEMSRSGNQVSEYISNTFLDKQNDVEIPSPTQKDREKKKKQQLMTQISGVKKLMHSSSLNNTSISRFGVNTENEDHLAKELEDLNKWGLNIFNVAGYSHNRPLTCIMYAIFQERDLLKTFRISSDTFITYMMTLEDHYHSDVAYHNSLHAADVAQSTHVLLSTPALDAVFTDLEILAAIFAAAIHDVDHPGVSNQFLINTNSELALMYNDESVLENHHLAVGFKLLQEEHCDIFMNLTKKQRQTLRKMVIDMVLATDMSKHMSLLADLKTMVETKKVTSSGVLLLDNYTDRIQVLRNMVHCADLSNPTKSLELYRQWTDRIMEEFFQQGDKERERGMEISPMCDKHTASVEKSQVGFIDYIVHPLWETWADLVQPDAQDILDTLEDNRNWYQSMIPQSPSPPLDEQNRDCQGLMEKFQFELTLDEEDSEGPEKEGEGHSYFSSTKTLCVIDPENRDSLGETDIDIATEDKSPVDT
Sequence of cGMP-dependent 3',5'-cyclic phosphodiesterase (O00408 whole entry): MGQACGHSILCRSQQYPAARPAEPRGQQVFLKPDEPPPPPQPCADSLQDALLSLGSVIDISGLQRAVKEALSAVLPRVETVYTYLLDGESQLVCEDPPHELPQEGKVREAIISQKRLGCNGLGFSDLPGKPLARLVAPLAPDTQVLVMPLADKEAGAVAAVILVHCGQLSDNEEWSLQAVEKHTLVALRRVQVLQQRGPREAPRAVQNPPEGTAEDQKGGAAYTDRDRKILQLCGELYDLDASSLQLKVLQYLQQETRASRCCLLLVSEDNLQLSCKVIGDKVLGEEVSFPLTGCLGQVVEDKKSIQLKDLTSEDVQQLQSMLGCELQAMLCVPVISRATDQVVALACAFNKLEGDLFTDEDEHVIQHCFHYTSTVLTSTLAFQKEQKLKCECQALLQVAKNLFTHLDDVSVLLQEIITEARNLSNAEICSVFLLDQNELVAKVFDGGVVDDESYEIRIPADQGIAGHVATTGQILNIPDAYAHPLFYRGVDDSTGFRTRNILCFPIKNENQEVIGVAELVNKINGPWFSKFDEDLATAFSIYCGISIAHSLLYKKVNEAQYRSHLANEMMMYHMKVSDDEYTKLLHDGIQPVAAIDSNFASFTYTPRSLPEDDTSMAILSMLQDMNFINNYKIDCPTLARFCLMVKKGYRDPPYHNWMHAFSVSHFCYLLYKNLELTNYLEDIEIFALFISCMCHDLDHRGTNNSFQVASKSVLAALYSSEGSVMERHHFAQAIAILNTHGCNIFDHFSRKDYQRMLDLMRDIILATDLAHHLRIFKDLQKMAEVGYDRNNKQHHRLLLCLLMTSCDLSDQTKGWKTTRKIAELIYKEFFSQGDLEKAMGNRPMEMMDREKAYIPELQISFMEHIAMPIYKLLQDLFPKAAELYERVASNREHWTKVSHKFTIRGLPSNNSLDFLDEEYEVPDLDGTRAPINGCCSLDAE
Sequence of High affinity cGMP-specific 3',5'-cyclic phosphodiesterase 9A (O76083 whole entry): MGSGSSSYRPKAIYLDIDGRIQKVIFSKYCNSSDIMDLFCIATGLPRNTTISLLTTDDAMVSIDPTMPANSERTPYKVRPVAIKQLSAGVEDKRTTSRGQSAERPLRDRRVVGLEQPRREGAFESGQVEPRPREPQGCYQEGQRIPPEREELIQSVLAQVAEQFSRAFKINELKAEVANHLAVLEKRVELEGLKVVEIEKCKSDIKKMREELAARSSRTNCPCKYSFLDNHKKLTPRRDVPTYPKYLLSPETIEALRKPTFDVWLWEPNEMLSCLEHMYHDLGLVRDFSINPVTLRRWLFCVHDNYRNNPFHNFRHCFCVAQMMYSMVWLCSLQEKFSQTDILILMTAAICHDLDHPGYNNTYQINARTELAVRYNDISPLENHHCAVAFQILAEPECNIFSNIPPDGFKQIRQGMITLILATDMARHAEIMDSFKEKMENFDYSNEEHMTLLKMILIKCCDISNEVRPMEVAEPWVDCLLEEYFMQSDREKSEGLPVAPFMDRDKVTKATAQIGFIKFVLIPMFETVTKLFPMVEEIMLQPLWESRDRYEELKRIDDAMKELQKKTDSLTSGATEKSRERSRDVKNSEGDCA
Sequence of Dual specificity calcium/calmodulin-dependent 3',5'-cyclic nucleotide phosphodiesterase 1B (Q01064 whole entry): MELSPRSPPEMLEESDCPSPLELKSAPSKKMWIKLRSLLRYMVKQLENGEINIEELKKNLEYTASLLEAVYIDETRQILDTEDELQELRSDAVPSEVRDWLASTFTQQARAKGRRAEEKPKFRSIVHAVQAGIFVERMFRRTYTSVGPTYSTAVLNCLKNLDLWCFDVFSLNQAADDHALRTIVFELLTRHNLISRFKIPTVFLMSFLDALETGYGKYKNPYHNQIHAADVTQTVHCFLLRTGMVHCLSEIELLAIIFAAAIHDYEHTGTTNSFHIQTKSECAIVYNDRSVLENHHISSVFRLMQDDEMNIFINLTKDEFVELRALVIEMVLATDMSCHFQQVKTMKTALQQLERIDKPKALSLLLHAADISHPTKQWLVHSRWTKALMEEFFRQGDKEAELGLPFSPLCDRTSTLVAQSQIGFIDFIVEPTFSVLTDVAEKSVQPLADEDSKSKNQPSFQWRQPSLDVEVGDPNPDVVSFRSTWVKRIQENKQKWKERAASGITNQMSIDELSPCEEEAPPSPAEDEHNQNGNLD
Sequence of 3',5'-cyclic-AMP phosphodiesterase 4D (Q08499 whole entry): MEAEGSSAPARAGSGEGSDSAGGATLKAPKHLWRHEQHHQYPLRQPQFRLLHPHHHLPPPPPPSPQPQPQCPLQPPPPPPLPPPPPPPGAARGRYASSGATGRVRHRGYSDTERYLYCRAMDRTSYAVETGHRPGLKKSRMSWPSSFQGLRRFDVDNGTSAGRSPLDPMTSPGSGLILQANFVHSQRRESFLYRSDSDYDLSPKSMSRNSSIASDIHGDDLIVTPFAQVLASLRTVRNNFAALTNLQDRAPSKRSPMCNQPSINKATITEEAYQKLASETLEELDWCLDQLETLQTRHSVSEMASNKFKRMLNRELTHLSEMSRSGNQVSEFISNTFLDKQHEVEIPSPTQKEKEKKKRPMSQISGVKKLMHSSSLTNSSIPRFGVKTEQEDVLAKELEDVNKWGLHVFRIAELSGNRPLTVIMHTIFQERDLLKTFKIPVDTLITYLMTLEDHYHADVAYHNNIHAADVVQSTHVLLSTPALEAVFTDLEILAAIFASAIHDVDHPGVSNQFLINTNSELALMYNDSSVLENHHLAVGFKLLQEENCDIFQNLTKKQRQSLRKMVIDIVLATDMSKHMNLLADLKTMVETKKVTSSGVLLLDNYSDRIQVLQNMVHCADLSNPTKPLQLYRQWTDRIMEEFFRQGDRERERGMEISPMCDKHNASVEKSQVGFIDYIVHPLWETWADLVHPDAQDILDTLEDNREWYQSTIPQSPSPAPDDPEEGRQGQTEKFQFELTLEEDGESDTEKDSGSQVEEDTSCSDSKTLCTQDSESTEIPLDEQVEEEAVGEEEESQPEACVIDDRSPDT
Sequence of Dual 3',5'-cyclic-AMP and -GMP phosphodiesterase 11A (Q9HCR9 whole entry): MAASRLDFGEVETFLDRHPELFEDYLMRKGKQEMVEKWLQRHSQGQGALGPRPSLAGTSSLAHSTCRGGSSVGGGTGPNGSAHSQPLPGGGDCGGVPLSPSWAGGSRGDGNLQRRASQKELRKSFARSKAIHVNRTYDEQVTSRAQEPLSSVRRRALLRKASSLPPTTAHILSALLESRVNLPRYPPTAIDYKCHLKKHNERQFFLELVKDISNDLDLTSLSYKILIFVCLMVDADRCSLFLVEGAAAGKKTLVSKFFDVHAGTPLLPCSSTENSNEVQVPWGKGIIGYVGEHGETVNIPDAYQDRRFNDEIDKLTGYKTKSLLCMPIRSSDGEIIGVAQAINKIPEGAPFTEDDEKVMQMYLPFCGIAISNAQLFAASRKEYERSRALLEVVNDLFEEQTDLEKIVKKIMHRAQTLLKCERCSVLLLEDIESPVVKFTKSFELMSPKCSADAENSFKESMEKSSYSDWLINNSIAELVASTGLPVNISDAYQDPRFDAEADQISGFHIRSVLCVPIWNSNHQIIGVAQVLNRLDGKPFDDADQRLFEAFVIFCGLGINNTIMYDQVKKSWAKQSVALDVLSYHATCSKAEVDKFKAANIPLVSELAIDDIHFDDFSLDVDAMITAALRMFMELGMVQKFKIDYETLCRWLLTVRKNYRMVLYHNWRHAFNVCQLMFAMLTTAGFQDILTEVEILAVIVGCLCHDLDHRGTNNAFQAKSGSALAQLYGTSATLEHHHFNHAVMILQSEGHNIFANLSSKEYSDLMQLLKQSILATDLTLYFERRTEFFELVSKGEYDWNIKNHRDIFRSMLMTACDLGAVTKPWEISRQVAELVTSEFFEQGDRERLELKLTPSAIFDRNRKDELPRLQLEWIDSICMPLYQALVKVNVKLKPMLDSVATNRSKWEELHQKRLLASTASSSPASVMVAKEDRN
Sequence of High affinity 3',5'-cyclic-AMP phosphodiesterase 7A (Q13946 whole entry): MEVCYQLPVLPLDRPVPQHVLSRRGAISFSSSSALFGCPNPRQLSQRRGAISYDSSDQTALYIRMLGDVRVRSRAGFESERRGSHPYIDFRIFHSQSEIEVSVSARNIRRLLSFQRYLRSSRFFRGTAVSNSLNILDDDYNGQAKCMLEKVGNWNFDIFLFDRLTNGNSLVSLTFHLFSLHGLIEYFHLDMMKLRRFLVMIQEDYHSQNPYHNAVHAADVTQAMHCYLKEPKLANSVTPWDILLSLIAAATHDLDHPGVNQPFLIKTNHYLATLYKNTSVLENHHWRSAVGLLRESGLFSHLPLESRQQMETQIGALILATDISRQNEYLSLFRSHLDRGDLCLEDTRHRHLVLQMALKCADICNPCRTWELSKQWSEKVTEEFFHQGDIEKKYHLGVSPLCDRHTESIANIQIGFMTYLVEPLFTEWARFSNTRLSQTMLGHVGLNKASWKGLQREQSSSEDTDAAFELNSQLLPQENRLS

Row | SMILES | IC50 [1] | EC50 [2] | IC50 [5] | CC50 [3] | selectivity ratio [4] | other results
1 | COc1ccc(C2=NNC(=O)[C@@H]3CC=CC[C@H]23)cc1OC (racemic) | 12600 nM |  |  |  |  | 
2 | COc1ccc(C2=NN(C3CCCCCC3)C(=O)CC2)cc1OC | 10000 nM |  |  |  |  | 
3 | COc1ccc(C2=NN(C(C)C)C(=O)[C@@H]3CCCC[C@H]23)cc1OC (racemic) | 2000 nM |  |  |  |  | 
4 | COc1ccc(C2=NN(C3CCCCCC3)C(=O)[C@@H]3CC=CC[C@H]23)cc1OCCCCOc1ccc(-c2nnnn2C)cc1 (racemic) | 10 nM | 501 nM | 0.631 nM | > 63100 nM | > 125 | Ratio IC50 [6]: 16; solubility [7]: < 2 µM
5 | COc1ccc(C2=NN(C3CCCCCC3)C(=O)[C@@H]3CC=CC[C@H]23)cc1OCCCCOc1ccc(-c2nnn(C)n2)cc1 (racemic) | 3.16 nM | 251 nM | 0.501 nM | > 63100 nM | > 251 | Ratio IC50 [6]: 6; solubility [7]: < 2 µM
6 | COc1ccc(C2=NN(C3CCCCCC3)C(=O)[C@@H]3CC=CC[C@H]23)cc1OCCCCOc1ccc(-c2nnn[nH]2)cc1 (racemic) |  | 20 nM | 0.631 nM | 6310 nM |  | IC50 [8]: 2000 nM; IC50 [9]: 501 nM; IC50 [10]: > 10000 nM; IC50 [11]: 3 nM; pIC50 [11]: 8.5; IC50 [12]: 0.501 nM; IC50 [13]: 0.631 nM; IC50 [14]: 2000 nM; IC50 [15]: 3160 nM; IC50 [16]: 3980 nM; IC50 [17]: 6310 nM; IC50 [18]: 3980 nM; pIC50 [19]: 6.9; IC50 (Trypanosoma brucei): 80 nM; solubility [7]: 75 µM (≈ 43.9 µg/mL)
7 | COc1ccc(C2=NN(C3CCCCCC3)C(=O)[C@@H]3CC=CC[C@H]23)cc1OCCCCOc1ccc(-n2ccnc2)cc1 (racemic) | 12.6 nM | 1000 nM | 0.2 nM | 39800 nM | 40 | Ratio IC50 [6]: 63
8 | COc1ccc(C2=NN(C3CCCCCC3)C(=O)[C@@H]3CCCC[C@H]23)cc1OC (racemic) | 1580 nM |  |  |  |  | 
9 | COc1ccc(C2=NN(C3CCCCCC3)C(=O)[C@@H]3CC=CC[C@H]23)cc1OCCCCOc1ccc(C(=O)O)cc1 (racemic) | 316 nM |  | 0.316 nM |  |  | Ratio IC50 [6]: 1000
10 | COc1ccc(-c2nn(C3CCCCCC3)c(=O)c3ccccc23)cc1OC | > 10000 nM |  |  |  |  | 
11 | COc1ccc(C2=NN(C3CCCCCC3)C(=O)[C@@H]3CC=CC[C@H]23)cc1OCCCCn1cnc2ncncc21 (racemic) | 15.8 nM | 200 nM | 1.58 nM | 39800 nM | 200 | Ratio IC50 [6]: 10
12 | COc1ccc(C2=NN(C3CCCCCC3)C(=O)[C@@H]3CC=CC[C@H]23)cc1OCCCCCc1ccccc1 (racemic) | 63.1 nM | 5010 nM |  | > 63100 nM | > 13 | 

Now from value to compound, other results behind:

Row | IC50 [1] | EC50 [2] | IC50 [5] | SMILES | CC50 [3] | selectivity ratio [4] | other results
13 | 79.4 nM | 794 nM |  | COCCOc1cc(C2=NN(C3CCCCCC3)C(=O)[C@@H]3CC=CC[C@H]23)ccc1OC (racemic) | 25100 nM | 32 | 
14 | 100000 nM |  |  | COc1cccc(C2=NN(C3CCCCCC3)C(=O)[C@@H]3CC=CC[C@H]23)c1 (racemic) |  |  | 
15 | 126 nM | 1000 nM |  | COc1cc(COc2cc(C3=NN(C4CCCCCC4)C(=O)[C@@H]4CC=CC[C@H]34)ccc2OC)cc(OC)c1 (racemic) | 12600 nM | 12.6 | 
16 | 63.1 nM | 1000 nM |  | COc1ccc(C2=NN(C3CCCCCC3)C(=O)[C@@H]3CC=CC[C@H]23)cc1OCCc1ccc(N(C)C)cc1 (racemic) | > 63100 nM | > 63 | 
17 | 63.1 nM | 1260 nM |  | COc1ccc(CCOc2cc(C3=NN(C4CCCCCC4)C(=O)[C@@H]4CC=CC[C@H]34)ccc2OC)cc1 (racemic) | > 63100 nM | > 50 | 
18 | 100 nM | 2000 nM |  | COc1ccc(C2=NN(C3CCCCCC3)C(=O)[C@@H]3CC=CC[C@H]23)cc1OCCO (racemic) | 31600 nM | 16 | 
19 | 79.4 nM | 1580 nM |  | COc1ccc(C2=NN(C3CCCCCC3)C(=O)[C@@H]3CC=CC[C@H]23)cc1OCc1cccc(OC)c1OC (racemic) | 3980 nM | 2.5 | 
20 | 316 nM |  | 0.631 nM | COc1ccc(C2=NN(C3CCCCCC3)C(=O)[C@@H]3CC=CC[C@H]23)cc1OC (racemic) |  |  | Ratio IC50 [6]: 501
21 | 100 nM |  |  | COc1ccc(C2=NN(C3CCCCCC3)C(=O)[C@@H]3CC=CC[C@H]23)cc1OCc1ccccn1 (racemic) |  |  | 
22 | 158 nM | 1260 nM |  | COc1ccc(C2=NN(C3CCCCCC3)C(=O)[C@@H]3CC=CC[C@H]23)cc1OCc1ccncc1 (racemic) | 15800 nM | 12.6 | 
23 | 3980 nM |  |  | COc1ccc(C2=NN(C3CCCCCC3)C(=O)[C@@H]3CC=CC[C@H]23)cc1 (racemic) |  |  | 
